Data as given in ChEMBL document CHEMBL4602627, “Further exploration of the structure-activity relationship of imidazoquinolines; identification of potent C7-substituted imidazoquinolines” (Bioorg Med Chem Lett, 2020).
Calls of active or inactive are those of the source. The calls are words filed in the database; no cut-off is given here.

Key:
[1] = target: T1, Toll-like receptor 7/8 (Canis lupus familiaris) (UniProt A1XC23+H6BA89); assay: Agonist activity at TLR7/8 in dog PBMC assessed as TNFalpha secretion at 20 uM after 29 hrs by ELISA (reference value: 8 +/- 2 pg/ml); assay type: cell-based
Method in brief: (§1)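 Canine PBMCs (2 × 10^6 cells/mL) were incubated with agonist at 20 µM for 29 h. TNFα, IL-12, IL-6, IL-10, IL-2 and IFNγ in the medium were measured by ELISA, in triplicate. Vehicle was 1% DMSO in water.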

[2] = target: T1, Toll-like receptor 7/8 (Canis lupus familiaris); assay: Agonist activity at TLR7/8 in dog PBMC assessed as IL-12 secretion at 20 uM after 29 hrs by ELISA (reference value: 18 +/- 8 pg/ml); assay type: cell-based; method in brief: as §1
[3] = target: T1, Toll-like receptor 7/8 (Canis lupus familiaris); assay: Agonist activity at TLR7/8 in dog PBMC assessed as IL-6 secretion at 20 uM after 29 hrs by ELISA (reference value: 310 +/- 90 pg/ml); assay type: cell-based; method in brief: as §1
[4] = target: T1, Toll-like receptor 7/8 (Canis lupus familiaris); assay: Agonist activity at TLR7/8 in dog PBMC assessed as IL-10 secretion at 20 uM after 29 hrs by ELISA (reference value: 33 +/- 16 pg/ml); assay type: cell-based; method in brief: as §1
[5] = target: T1, Toll-like receptor 7/8 (Canis lupus familiaris); assay: Agonist activity at TLR7/8 in dog PBMC assessed as IL-2 secretion at 20 uM after 29 hrs by ELISA (reference value: 47 +/- 20 pg/ml); assay type: cell-based; method in brief: as §1
[6] = target: T1, Toll-like receptor 7/8 (Canis lupus familiaris); assay: Agonist activity at TLR7/8 in dog PBMC assessed as IFNgamma secretion at 20 uM after 29 hrs by ELISA (reference value: 0.4 +/- 0.7 pg/ml); assay type: cell-based; method in brief: as §1
[7] = target: T1, Toll-like receptor 7/8 (Canis lupus familiaris); assay: Agonist activity at TLR7/8 in dog PBMC assessed as maximal increase in TNFalpha secretion at 20 uM after 30 to 48 hrs by ELISA; assay type: cell-based
[8] = target: T1, Toll-like receptor 7/8 (Canis lupus familiaris); assay: Agonist activity at TLR7/8 in dog PBMC assessed as maximal increase in IL-12 secretion at 20 uM after 30 to 48 hrs by ELISA; assay type: cell-based
[9] = target: T1, Toll-like receptor 7/8 (Canis lupus familiaris); assay: Agonist activity at TLR7/8 in dog PBMC assessed as maximal increase in IFN-gamma secretion at 20 uM after 30 to 48 hrs by ELISA; assay type: cell-based
[10] = Solubility of the compound at >100 uM; assay type: physicochemical
[11] = target: T1, Toll-like receptor 7/8 (Canis lupus familiaris); assay: Agonist activity at TLR7/8 in dog PBMC assessed as increase in IL-12 secretion at 20 uM measured over 29 hrs by ELISA
[12] = target: T1, Toll-like receptor 7/8 (Canis lupus familiaris); assay: Agonist activity at TLR7/8 in dog PBMC assessed as increase in TNFalpha secretion at 20 uM measured over 29 hrs by ELISA
[13] = target: T1, Toll-like receptor 7/8 (Canis lupus familiaris); assay: Agonist activity at TLR7/8 in dog PBMC assessed as increase in IFN-gamma secretion at 20 uM measured over 29 hrs by ELISA
[14] = target: T2, Toll-like receptor 7 (Homo sapiens) (UniProt Q9NYK1); assay: Agonist activity at human TLR7 expressed in HEK-Blue cells assessed as induction of NFkappaB activation by measuring increase in SEAP level by SEAP reporter gene-based UV-vis absorbance method relative to resiquimod; assay type: cell-based
T2 sequence (whole entry): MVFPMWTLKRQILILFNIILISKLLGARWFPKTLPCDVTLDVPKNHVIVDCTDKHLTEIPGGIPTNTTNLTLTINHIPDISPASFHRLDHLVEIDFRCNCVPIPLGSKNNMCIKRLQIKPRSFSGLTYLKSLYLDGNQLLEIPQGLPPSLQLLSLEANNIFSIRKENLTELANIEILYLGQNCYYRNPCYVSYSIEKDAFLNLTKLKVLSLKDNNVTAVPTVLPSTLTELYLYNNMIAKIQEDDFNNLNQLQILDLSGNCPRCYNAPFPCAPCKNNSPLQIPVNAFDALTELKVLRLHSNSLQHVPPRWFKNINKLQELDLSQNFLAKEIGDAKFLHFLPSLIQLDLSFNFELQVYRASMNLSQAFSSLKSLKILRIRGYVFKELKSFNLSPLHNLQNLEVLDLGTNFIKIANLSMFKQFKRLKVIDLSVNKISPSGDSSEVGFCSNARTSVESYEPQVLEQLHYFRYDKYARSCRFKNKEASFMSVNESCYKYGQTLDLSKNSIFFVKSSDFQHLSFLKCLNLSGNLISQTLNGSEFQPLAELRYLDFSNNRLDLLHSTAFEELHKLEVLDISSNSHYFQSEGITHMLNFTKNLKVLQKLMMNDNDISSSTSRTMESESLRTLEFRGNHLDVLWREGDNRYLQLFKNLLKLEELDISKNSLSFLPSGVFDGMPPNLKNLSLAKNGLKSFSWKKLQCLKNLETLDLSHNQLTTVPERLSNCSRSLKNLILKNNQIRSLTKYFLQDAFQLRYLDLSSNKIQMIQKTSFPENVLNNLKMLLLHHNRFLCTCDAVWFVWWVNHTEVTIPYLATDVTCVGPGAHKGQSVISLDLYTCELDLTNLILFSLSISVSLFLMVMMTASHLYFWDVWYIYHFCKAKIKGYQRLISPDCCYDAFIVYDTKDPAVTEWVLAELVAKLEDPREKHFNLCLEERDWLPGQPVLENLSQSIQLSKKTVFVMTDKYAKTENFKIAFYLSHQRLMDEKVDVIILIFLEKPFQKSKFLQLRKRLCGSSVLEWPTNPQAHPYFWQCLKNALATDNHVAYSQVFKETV

[15] = target: T3, Toll-like receptor 8 (Homo sapiens) (UniProt Q9NR97); assay: Agonist activity at human TLR8 expressed in HEK-Blue cells assessed as induction of NFkappaB activation by measuring increase in SEAP level by SEAP reporter gene-based UV-vis absorbance method relative to resiquimod; assay type: cell-based
T3 sequence (whole entry): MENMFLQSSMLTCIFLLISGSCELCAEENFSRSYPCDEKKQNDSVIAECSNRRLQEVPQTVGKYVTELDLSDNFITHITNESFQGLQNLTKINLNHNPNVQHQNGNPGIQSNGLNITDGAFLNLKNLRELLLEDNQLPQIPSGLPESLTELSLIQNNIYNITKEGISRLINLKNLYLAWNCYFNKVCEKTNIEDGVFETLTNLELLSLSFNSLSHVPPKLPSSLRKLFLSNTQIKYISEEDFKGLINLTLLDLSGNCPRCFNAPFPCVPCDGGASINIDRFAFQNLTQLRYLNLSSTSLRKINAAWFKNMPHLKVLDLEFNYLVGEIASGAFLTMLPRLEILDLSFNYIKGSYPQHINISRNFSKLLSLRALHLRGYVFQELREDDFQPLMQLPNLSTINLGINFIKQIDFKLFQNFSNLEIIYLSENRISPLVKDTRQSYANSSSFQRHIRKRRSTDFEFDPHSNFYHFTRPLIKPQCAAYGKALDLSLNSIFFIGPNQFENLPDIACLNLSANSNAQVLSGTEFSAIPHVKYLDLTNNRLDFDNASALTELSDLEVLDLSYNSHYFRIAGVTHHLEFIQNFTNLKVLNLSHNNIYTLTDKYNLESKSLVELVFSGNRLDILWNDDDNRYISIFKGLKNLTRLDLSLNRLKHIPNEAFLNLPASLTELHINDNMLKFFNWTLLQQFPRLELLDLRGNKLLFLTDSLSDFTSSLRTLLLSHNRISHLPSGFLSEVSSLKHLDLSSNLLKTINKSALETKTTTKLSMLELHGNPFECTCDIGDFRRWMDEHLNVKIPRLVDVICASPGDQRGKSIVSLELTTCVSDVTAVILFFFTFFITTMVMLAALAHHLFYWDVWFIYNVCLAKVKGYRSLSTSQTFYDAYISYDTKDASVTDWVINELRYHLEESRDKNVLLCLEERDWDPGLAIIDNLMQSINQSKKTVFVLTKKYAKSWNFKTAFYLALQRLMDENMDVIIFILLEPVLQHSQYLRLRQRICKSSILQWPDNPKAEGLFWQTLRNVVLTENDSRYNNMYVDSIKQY

[16] = target: T2, Toll-like receptor 7 (Homo sapiens); assay: Agonist activity at human TLR7 expressed in HEK-Blue cells assessed as induction of NFkappaB activation by measuring increase in SEAP level by SEAP reporter gene-based UV-vis absorbance method relative to imiquimod; assay type: cell-based

Structure (SMILES): CCCCc1nc2c(N)nc3cc(Cl)ccc3c2n1CC(C)C
- Activity [1]: 91 pg/mL
- Activity [2]: 760 pg/mL
- Activity [3]: 240 pg/mL
- Activity [4]: 14 pg/mL
- Activity [5]: 63 pg/mL
- Activity [6]: 7 pg/mL
- Activity [7]: Active
- Activity [8]: Active
- Activity [9]: Active
- solubility [10]: Insoluble
- Activity [11]: Active
- Activity [12]: Active
- Activity [13]: Active

Structure (SMILES): CCCCc1nc2c(N)nc3cc(Cl)ccc3c2n1CC(C)(C)O
- Activity [1]: 22 pg/mL
- Activity [2]: 1700 pg/mL
- Activity [3]: 230 pg/mL
- Activity [4]: 7 pg/mL
- Activity [5]: 55 pg/mL
- Activity [6]: 13 pg/mL
- fold change (FC) [14]: < 2
- fold change (FC) [15]: < 4
- fold change (FC) [16]: < 100
- Activity [7]: Active
- Activity [8]: Active
- Activity [9]: Active
- solubility [10]: Insoluble
- Activity [11]: Active
- Activity [12]: Active
- Activity [13]: Active

Structure (SMILES): CCOCc1nc2c(N)nc3cc(Cl)ccc3c2n1CC(C)(C)O
- Activity [1]: 70 pg/mL
- Activity [2]: 1900 pg/mL
- Activity [3]: 320 pg/mL
- Activity [4]: 12 pg/mL
- Activity [5]: 76 pg/mL
- Activity [6]: 16 pg/mL
- Activity [7]: Active
- Activity [8]: Active
- Activity [9]: Active
- solubility [10]: Insoluble
- Activity [11]: Active
- Activity [12]: Active
- Activity [13]: Active

Structure (SMILES): CC(C)Cn1cnc2c(N)nc3ccccc3c21 [IMIQUIMOD]
- Activity [1]: 25 pg/mL
- Activity [2]: 1200 pg/mL
- Activity [3]: 300 pg/mL
- Activity [4]: 16 pg/mL
- Activity [5]: 85 pg/mL
- Activity [6]: 18 pg/mL
- Activity [7]: Active
- Activity [8]: Active
- Activity [9]: Active
- solubility [10]: Insoluble
- Activity [11]: Active
- Activity [12]: Active
- Activity [13]: Active

Structure (SMILES): CCOCc1nc2c(N)nc3cc(Cl)ccc3c2n1CC(C)C
- Activity [1]: 114 pg/mL
- Activity [2]: 781 pg/mL
- Activity [3]: 280 pg/mL
- Activity [4]: 20 pg/mL
- Activity [5]: 50 pg/mL
- Activity [6]: 5 pg/mL
- Activity [7]: Active
- Activity [8]: Active
- Activity [9]: Active
- solubility [10]: Insoluble
- Activity [11]: Active
- Activity [12]: Active
- Activity [13]: Active

Structure (SMILES): CCOCc1nc2c(N)nc3cc(C#N)ccc3c2n1CC(C)(C)O
- Activity [1]: 80 pg/mL
- Activity [2]: 13 pg/mL
- Activity [3]: 214 pg/mL
- Activity [4]: 6 pg/mL
- Activity [5]: 46 pg/mL
- Activity [6]: 0.2 pg/mL
- Activity [7]: Active
- Activity [8]: Active
- solubility [10]: Insoluble
- Activity [12]: Active

Structure (SMILES): CCCCc1nc2c(N)nc3cc(OC)ccc3c2n1CC(C)C
- Activity [1]: 49 pg/mL
- Activity [2]: 746 pg/mL
- Activity [3]: 500 pg/mL
- Activity [4]: 37 pg/mL
- Activity [5]: 30 pg/mL
- Activity [6]: 0 pg/mL
- Activity [7]: Active
- Activity [8]: Active
- Activity [9]: Active
- solubility [10]: Insoluble
- Activity [11]: Active
- Activity [12]: Active

Structure (SMILES): CCCCc1nc2c(N)nc3cc(C#N)ccc3c2n1CC(C)(C)O
- Activity [1]: 44 pg/mL
- Activity [2]: 418 pg/mL
- Activity [3]: 290 pg/mL
- Activity [4]: 14 pg/mL
- Activity [5]: 45 pg/mL
- Activity [6]: 12 pg/mL
- Activity [7]: Active
- Activity [8]: Active
- Activity [9]: Active
- solubility [10]: Insoluble
- Activity [11]: Active
- Activity [12]: Active
- Activity [13]: Active

Structure (SMILES): CCOCc1nc2c(N)nc3cc(C#N)ccc3c2n1CC(C)C
- Activity [1]: 7 pg/mL
- Activity [2]: 190 pg/mL
- Activity [3]: 71 pg/mL
- Activity [4]: 6 pg/mL
- Activity [5]: 57 pg/mL
- Activity [6]: 4 pg/mL
- Activity [7]: Active
- Activity [8]: Active
- Activity [9]: Active
- solubility [10]: Insoluble
- Activity [11]: Active
- Activity [13]: Active

Structure (SMILES): CCCCc1nc2c(N)nc3cc(C#N)ccc3c2n1CC(C)C
- Activity [1]: 10 pg/mL
- Activity [2]: 920 pg/mL
- Activity [3]: 350 pg/mL
- Activity [4]: 37 pg/mL
- Activity [5]: 60 pg/mL
- Activity [6]: 13 pg/mL
- Activity [7]: Active
- Activity [8]: Active
- Activity [9]: Active
- solubility [10]: Insoluble
- Activity [11]: Active
- Activity [12]: Active
- Activity [13]: Active

Structure (SMILES): CCOCc1nc2c(N)nc3ccccc3c2n1CC(C)(C)O [RESIQUIMOD]
- Activity [1]: 190 pg/mL
- Activity [2]: 2800 pg/mL
- Activity [3]: 380 pg/mL
- Activity [4]: 21 pg/mL
- Activity [5]: 120 pg/mL
- Activity [6]: 26 pg/mL
- Activity [7]: Active
- Activity [8]: Active
- Activity [9]: Active
- solubility [10]: Insoluble
- Activity [11]: Active
- Activity [12]: Active
- Activity [13]: Active
